For one data set, the system named is Caco-2. In words: Caco-2 bi-directional permeability assay. The format is in vitro ADME. (In general: Passage across Caco-2 layers is used to estimate intestinal permeability.)
For data set [1], the system named is bacterial reverse mutation. Description: Non-GLP in vitro bacterial reverse mutation. Format: cell-based.
In the next data set the target is hERG channels (Homo sapiens, UniProt Q12809). Description: hERG channel block. The format is biochemical. The settings on record: at a concentration of 10 μM or below.
Another data set concerns the target MeV RdRp (Measles virus, UniProt P12576). Description: Plasmid-based mini-replicon luciferase assay of RdRp activity in BSR-T7/5 cells. The format is cell-based. The settings on record: 36 hours post-transfection; averages of three experiments. In outline:
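BSR-T7/5 cells were transfected with plasmids encoding MeV L, N and P plus a firefly luciferase minigenome reporter, then incubated with a range of test compound concentrations or vehicle. Luciferase activity in cell lysates was read 36 h post-transfection and expressed relative to vehicle-treated samples. Dose-response inhibition curves were generated from the mean of three experiments ± SD.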
A general note: Replicon systems follow genome replication, usually without infectious particles.

Sequence of MeV RdRp (P12576 whole entry): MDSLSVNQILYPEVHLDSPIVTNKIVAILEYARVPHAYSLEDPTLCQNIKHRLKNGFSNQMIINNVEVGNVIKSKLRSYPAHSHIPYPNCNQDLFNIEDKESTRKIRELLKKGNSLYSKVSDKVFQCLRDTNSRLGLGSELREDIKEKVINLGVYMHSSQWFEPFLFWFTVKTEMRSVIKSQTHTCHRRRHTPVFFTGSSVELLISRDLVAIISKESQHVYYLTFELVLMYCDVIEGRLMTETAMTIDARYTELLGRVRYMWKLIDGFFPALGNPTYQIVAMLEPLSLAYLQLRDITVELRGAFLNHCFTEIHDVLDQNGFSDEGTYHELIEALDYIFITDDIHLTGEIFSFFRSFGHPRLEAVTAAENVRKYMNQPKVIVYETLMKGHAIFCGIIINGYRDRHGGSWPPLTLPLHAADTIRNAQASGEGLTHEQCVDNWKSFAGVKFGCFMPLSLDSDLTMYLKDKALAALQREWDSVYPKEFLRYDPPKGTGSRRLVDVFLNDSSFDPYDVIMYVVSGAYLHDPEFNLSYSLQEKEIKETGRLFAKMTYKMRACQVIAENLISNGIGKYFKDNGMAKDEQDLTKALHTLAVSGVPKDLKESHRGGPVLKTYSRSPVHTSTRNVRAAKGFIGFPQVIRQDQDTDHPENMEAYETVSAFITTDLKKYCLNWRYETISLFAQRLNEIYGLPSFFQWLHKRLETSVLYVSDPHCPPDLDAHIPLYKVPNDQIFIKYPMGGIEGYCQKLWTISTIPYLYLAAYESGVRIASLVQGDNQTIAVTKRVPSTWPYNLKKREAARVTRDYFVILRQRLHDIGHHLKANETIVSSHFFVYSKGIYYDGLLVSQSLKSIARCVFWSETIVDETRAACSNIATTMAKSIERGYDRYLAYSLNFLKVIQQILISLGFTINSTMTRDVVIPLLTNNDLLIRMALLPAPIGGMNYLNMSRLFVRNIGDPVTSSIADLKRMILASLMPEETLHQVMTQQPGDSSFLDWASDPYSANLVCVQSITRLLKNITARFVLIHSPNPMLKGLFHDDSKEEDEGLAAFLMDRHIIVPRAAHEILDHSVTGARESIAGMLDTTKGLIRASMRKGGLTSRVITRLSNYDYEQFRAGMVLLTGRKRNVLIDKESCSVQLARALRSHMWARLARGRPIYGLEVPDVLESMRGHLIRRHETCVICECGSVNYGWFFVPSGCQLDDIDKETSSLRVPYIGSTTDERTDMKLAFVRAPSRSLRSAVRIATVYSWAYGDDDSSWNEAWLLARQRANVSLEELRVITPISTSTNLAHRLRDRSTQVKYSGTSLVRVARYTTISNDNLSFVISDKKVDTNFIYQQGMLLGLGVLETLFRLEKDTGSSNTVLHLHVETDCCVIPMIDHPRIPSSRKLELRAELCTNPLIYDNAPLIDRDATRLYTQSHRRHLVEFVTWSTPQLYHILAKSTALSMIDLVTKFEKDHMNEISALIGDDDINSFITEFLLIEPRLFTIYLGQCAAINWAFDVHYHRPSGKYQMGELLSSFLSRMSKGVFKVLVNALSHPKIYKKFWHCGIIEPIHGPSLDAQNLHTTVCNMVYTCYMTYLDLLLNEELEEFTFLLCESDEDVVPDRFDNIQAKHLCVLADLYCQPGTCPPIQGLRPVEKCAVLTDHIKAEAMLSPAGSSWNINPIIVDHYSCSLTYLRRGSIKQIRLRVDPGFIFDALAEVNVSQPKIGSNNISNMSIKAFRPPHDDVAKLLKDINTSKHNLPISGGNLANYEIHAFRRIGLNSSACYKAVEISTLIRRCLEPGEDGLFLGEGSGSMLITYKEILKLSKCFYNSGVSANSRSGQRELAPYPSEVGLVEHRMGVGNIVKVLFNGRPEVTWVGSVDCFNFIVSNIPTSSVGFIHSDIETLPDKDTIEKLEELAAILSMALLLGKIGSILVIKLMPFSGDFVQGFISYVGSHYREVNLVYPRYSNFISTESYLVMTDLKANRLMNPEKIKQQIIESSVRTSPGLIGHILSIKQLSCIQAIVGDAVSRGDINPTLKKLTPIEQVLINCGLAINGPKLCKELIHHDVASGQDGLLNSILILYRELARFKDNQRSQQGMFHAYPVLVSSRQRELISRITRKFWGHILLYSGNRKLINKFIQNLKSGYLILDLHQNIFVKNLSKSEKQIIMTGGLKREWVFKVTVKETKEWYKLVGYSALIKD
Sequence of MeV RdRp (P03422 whole entry, further chain): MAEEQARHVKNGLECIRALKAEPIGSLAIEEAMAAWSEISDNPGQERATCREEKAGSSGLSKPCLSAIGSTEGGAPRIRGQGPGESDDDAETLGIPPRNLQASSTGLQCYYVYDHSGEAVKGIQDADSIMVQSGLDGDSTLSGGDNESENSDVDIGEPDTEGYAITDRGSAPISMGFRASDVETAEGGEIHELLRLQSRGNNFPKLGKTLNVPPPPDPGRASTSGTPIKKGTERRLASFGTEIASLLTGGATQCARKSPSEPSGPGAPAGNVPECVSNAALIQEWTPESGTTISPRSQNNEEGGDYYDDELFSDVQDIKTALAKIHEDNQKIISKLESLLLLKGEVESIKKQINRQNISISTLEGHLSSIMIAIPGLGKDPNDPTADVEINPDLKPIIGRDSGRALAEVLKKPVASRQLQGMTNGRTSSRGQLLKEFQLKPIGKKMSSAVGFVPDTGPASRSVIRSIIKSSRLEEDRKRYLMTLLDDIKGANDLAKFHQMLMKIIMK
Sequence of hERG channels (Q12809 whole entry): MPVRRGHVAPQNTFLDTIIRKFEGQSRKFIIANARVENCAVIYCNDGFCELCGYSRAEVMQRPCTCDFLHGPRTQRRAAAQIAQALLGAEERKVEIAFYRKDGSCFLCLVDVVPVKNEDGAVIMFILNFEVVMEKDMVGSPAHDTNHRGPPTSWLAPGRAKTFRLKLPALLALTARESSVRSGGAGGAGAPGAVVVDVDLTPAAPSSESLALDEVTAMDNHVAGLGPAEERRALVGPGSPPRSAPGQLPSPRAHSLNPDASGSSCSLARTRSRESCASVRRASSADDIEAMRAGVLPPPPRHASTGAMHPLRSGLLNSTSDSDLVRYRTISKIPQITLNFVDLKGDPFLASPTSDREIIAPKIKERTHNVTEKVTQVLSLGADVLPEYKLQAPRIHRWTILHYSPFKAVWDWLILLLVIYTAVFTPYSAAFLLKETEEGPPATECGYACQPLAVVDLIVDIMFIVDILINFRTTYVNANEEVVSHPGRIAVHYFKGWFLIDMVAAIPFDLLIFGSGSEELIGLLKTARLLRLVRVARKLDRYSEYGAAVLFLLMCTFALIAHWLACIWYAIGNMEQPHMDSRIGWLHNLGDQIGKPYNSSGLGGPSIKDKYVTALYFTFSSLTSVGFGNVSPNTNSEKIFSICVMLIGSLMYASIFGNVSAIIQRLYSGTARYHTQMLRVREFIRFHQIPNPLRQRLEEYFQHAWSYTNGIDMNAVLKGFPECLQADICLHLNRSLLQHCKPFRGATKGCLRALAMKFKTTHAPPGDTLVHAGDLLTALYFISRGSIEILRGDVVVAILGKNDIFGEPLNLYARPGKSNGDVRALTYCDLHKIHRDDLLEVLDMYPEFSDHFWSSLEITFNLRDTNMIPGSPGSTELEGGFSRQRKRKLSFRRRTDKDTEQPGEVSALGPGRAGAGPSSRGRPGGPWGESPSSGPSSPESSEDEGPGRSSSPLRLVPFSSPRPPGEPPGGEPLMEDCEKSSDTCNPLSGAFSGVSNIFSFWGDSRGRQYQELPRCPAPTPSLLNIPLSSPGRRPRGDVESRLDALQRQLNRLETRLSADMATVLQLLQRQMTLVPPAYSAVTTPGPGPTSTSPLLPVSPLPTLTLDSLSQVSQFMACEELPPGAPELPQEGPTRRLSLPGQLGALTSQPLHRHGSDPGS

Turning to `Cn1nc(C(F)(F)F)cc1C(=O)Nc1ccc(S(=O)(=O)N2CCCCC2)cc1` [Compound 2], the permeability entry in the data set on Caco-2 is listed as “high permeability”. Further, the “mutagenicity (Ames)” value in data set [1] is “non-mutagenic”. Further, at hERG channels, the hERG channel block result is given as “did not block”. Also, the “inhibition of viral RdRp activity (relative luciferase activity)” value against MeV RdRp is reported as “dose-dependent inhibition”.
For `Cn1nc(C(F)(F)F)cc1C(=O)Nc1ccc(S(=O)(=O)N2CCCC[C@H]2CCN2CCOCC2)cc1` [Compound 2o, (S)-1-methyl-N-(4-((2-(2-morpholinoethyl)piperidin-1-yl)sulfonyl)phenyl)-3-(trifluoromethyl)-1H-pyrazole-5-carboxamid], the permeability result in the data set on Caco-2 is recorded as “high permeability”. For the same compound, the “inhibition of viral RdRp activity (relative luciferase activity)” value against MeV RdRp is reported as “dose-dependent inhibition”.

Source of the values: publication PMC3701436 (Journal of medicinal chemistry, 2012).
